Bioassay records deposited in PubChem BioAssay by several laboratories.
ASAP1 inh: ASAP1 ArfGAP inhibition. inhibition, % at 16.5 µM. actives 0.19% (n = 360,000). ASAP1-stimulated ARF1 GTP hydrolysis, GDP FP detection. Q9ULH1; in the data active = inhibition above about 25%
Rtt109 Vps75: inhibitors of Candida albicans Rtt109/Vps75 histone acetyltransferase; purified Rtt109/Vps75, ThioGlo CoA-SH fluorescence, 4 h; inhibition, % at 34.9 µM; actives 0.16% (n = 330,000); AID 540336;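 active = inhibition of at least 50% in every replicate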
Efflux pump mplx: blocks antifungal efflux pumps in multiplex yeast assay | S. cerevisiae Candida pump triplex, Nile Red efflux | inhibition, % at 10 µM | actives 0.44% (n = 330,000) | AID 485275;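 active = plate passing quality check with inhibition over a set limit, or well fluorescence over plate mean plus 4 SD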;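 note: Nile Red retained in pooled yeast measured as flow cytometry median fluorescence; higher means more Nile Red kept so more efflux inhibition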
FGF22 binding: FGF22 (human) thermal shift binding; Q9HCT0; recombinant FGF22 thermal shift, SYPRO orange fluorescence; percent of sucrose octasulfate shift, DMSO zero; activity (Tm shift, normalised), % at 9.99 µM; actives 1.5% (n = 340,000); AID 651658;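 active = mean Tm shift, scaled 0 neutral to 100 positive control, at about 1.3% or above, every replicate too, limit read from the data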
Target sequence (Q9HCT0 whole entry, looked up): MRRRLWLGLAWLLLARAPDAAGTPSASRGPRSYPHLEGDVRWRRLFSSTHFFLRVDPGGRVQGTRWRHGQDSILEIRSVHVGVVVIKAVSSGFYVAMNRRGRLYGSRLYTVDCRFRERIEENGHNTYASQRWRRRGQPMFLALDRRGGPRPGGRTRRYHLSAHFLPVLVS
ARFGAP1 inh: inhibits rat ARF GTPase activating protein 1. actives 0.26% (n = 360,000). AID 651572. inhibition, % at 16.5 µM. Arfgap1-stimulated ARF1 GTP hydrolysis, GDP FP detection. Q62848;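 active = inhibition above a per-plate limit, mean inhibition of low control wells plus 3 SD, cut at about 25% in these data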
Target sequence (Q62848 1-136 limits assumed): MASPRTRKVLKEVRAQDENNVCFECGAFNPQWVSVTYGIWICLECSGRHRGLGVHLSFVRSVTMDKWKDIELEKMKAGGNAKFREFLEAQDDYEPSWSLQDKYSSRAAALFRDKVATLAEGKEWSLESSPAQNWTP
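Assay system: Rat Arfgap1 GAP domain (His6, aa 1-136), purified enzyme | Buffer or medium: HEPES 25 mM pH 7.5, NaCl 150 mM, MgCl2, DTT | Schedule: GTP hydrolysis reaction 2 h at 25 °C | Signal: FP of antibody-bound GDP Alexa 633 tracer, ex 620/em 688 nm | Measure: Percent inhibition of Arfgap1-stimulated GTP hydrolysis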
Each line names hits and unclear results; the compound was inactive in the other large screens. Compounds with a hit are over-represented: about 1.9% of the library has one in this group of screens.

Cn1nnnc1SCC(=O)N(C1CCCCC1)C1CCCCC1	none (no result: FGF22 binding)
NC(=O)c1sc(=S)n2c1[nH]c(=O)c1sccc12	FGF22 binding 47.4
COC(=O)CC1Sc2ccccc2NC1=O (configuration not stated)	none (no result: FGF22 binding)
CC1CCCC(NC(=O)COC(=O)C2=COCCO2)C1C (configuration not stated)	FGF22 binding 44.3 (no result: Rtt109 Vps75, Efflux pump mplx)
CCOC(=O)C[N+]1(C)CCN(C(C)=O)CC1	none (no result: Rtt109 Vps75)
CCSC1=NCCN1S(=O)(=O)c1ccc2ccccc2c1	FGF22 binding 44
CC[n+]1c(C)sc2cc(OC)ccc21	none
Cc1cc2ccccc2nc1SCC(=O)NC1CCCCC1	none
CN(C)S(=O)(=O)n1cc(/C=C(\NC(=O)c2ccccc2)C(=O)N2CCCCC2)c2ccccc21	none (no result: Rtt109 Vps75, Efflux pump mplx)
CC(C)CC#Cc1ccc([C@@H]2[C@H]3CN(C(=O)c4ccc5c(c4)OCO5)CCCCN3[C@H]2CO)cc1	none (no result: ASAP1 inh, Rtt109 Vps75, Efflux pump mplx, ARFGAP1 inh)
COc1ccc(NC(=O)COc2ccc3c(c2)OCO3)cc1	none
Cc1cc(C)n2nc(SCC(=O)Nc3ccc(S(=O)(=O)N(C)C)cc3)nc2n1	none
Cc1nc2ccc(NC(=O)CCS(=O)(=O)c3ccccc3)cc2s1	none
CCOC(=O)C1(CC2CC2)CCN(Cc2cn[nH]c2-c2cccc(F)c2)CC1	FGF22 binding 44
Cc1ccc(O)c(NC(=S)NC(=O)/C=C/c2ccco2)c1	FGF22 binding 43
CCOc1ccc(/C=C2\SC(=S)N(C(C(=O)O)c3ccccc3)C2=O)cc1OC (configuration not stated)	none
COc1c(OC(C)=O)ccc(/C=N\NC(=O)c2ccc(Br)cc2)c1[N+](=O)[O-]	FGF22 binding 45
Cc1ccc(-n2c(=O)[nH]c3c(C(N)=O)nc(C(C)C)nc32)cc1	none
CCOc1cccc(-c2cc(C(=O)N3N=C(C)CC3(O)C(F)F)c3ccccc3n2)c1 (configuration not stated)	FGF22 binding 43
Oc1ccc(/C=N/Nc2cc(N3CCOCC3)nc(N3CCOCC3)n2)cc1	none (no result: FGF22 binding)
O=C(CCN1CCOCC1)c1ccc2c(c1)OCCO2	none (no result: FGF22 binding)
CC1(C)C2CCC1(C)C(OCC[N+](C)(C)CC(=O)OC1CCCCC1)C2 (configuration not stated)	Rtt109 Vps75 58
CCN(Cc1cnn(C)c1)C(=O)c1ccc(OC2CCN(S(=O)(=O)N(C)C)CC2)cc1	FGF22 binding 44
Cc1ccccc1OCC(=O)OCC(=O)NCc1ccco1	none
Cc1noc(NS(=O)(=O)c2ccc(NC(=O)/C=C/c3ccccc3)cc2)c1C	FGF22 binding 1.4
Cn1c(=O)c2c(ncn2Cc2ccc(Cl)cc2)n(C)c1=O	FGF22 binding 44
Cc1nc2ccc(NC(=O)C3COc4ccccc4O3)cc2s1 (configuration not stated)	none
N/C(Cn1cncn1)=N\NC(=O)C(=O)Nc1ccccc1	none
COc1ccc2c(COC(=O)CC3Sc4ccccc4NC3=O)cc(=O)oc2c1 (configuration not stated)	FGF22 binding 43.7
CCOc1ccc(CCNC(=O)CCOc2cc(C)ccc2C)cc1OCC	FGF22 binding 1.9
COc1ccc(OC)c(/C=C2\SC(=S)N(C(C(=O)O)c3ccccc3)C2=O)c1 (configuration not stated)	Rtt109 Vps75 66 (no result: FGF22 binding)
O=C(COC(=O)C1=COCCO1)NC1CCCCCCC1	none
CCCC(=O)Nc1ccc2c(c1)C(=O)N(C)[C@H]1CC[C@H](CC(=O)NCCN3CCCCC3)O[C@@H]1CO2	none (no result: ASAP1 inh, Rtt109 Vps75, Efflux pump mplx, ARFGAP1 inh)
CN1CCN(C(=O)/C(=C\c2cccs2)NC(=O)c2ccccc2)CC1	FGF22 binding 27
COc1cc2sc3cc(NCCCN4CCOCC4)ccc3c(=O)c2cc1OC	ARFGAP1 inh 31
COc1ccccc1Cc1nc(-c2ccncc2)no1	FGF22 binding 43.1
CN1CCN(NC(=O)Nc2ccc([N+](=O)[O-])cc2)CC1	none
Cc1ccc(/C=N/Nc2cn[nH]c(=O)n2)o1	none
NC(=O)c1ccsc1NC(=O)CSc1nnc(Nc2ccccc2)s1	FGF22 binding 1.5
Cc1c(-n2c(SCC(C)C)nc3ccccc3c2=O)c(=O)n(-c2ccccc2)n1C	none
O=C(NNC(=O)c1cccs1)c1ccc([N+](=O)[O-])cc1	FGF22 binding 44 (no result: Rtt109 Vps75)
